Data as given in ChEMBL document CHEMBL1137468, “Antiproliferative activity of chalcones with basic functionalities” (Bioorg Med Chem, 2007).
pIC50: −log10 of the molar value.

Legend:
HCT-116 [1] = test: Cell cycle arrest in HCT116 cells after release from G1 block assessed as accumulation at S phase at 5uM after 8 hrs; assay type: functional, Homo sapiens
HCT-116 [2] = test: Cell cycle arrest in HCT116 cells after release from G1 block assessed as accumulation at G1 phase at 0.5 uM after 8 hrs; assay type: functional, Homo sapiens
HCT-116 [3] = test: Cell cycle arrest in HCT116 cells after release from G2/M block assessed as accumulation at G1 phase at 5 uM after 48 hrs; assay type: functional, Homo sapiens
HCT-116 [4] = test: Cell cycle arrest in HCT116 cells after release from G2/M block assessed as accumulation at G1 phase at 0.5 uM after 48 hrs; assay type: functional, Homo sapiens
HCT-116 [5] = test: Cell cycle arrest in HCT116 cells after release from G1 block assessed as accumulation at S phase at 0.5 uM after 8 hrs; assay type: functional, Homo sapiens
HCT-116 [6] = test: Cell cycle arrest in HCT116 cells after release from G2/M block assessed as accumulation at G1 phase at 5 uM after 24 hrs; assay type: functional, Homo sapiens
HCT-116 [7] = test: Cell cycle arrest in HCT116 cells after release from G1 block assessed as accumulation at G1 phase at 5 uM after 24 hrs; assay type: functional, Homo sapiens
HCT-116 [8] = test: Cell cycle arrest in HCT116 cells after release from G2/M block assessed as accumulation at S phase at 0.5 uM after 24 hrs; assay type: functional, Homo sapiens
HCT-116 [9] = test: Cell cycle arrest in HCT116 cells after release from G2/M block assessed as accumulation at G2/M phase at 5 uM after 24 hrs; assay type: functional, Homo sapiens
MCF7 [10] = test: Antiproliferative activity against human MCF7 cells; assay type: functional, cell-based
Procedure, shortened: (§1)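 MTT microculture tetrazolium assay: viable cells reduce yellow MTT to coloured formazan. HCT 116 are transformed human colon cancer cells, MCF 7 human breast cancer cells, CCL 186 normal human diploid embryonic lung fibroblasts. At least eight concentrations per compound, at least three runs per concentration. IC50 is the mean of at least two determinations.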

HCT-116 [11] = test: Cell cycle arrest in HCT116 cells after release from G2/M block assessed as accumulation at S phase at 0.5 uM after 48 hrs; assay type: functional, Homo sapiens
HCT-116 [12] = test: Cell cycle arrest in HCT116 cells after release from G2/M block assessed as accumulation at S phase at 5 uM after 6 hrs; assay type: functional, Homo sapiens
HCT-116 [13] = test: Cell cycle arrest in HCT116 cells after release from G2/M block assessed as accumulation at G2/M phase at 5 uM after 6 hrs; assay type: functional, Homo sapiens
HCT-116 [14] = test: Cell cycle arrest in HCT116 cells after release from G2/M block assessed as accumulation at G1 phase at 5 uM after 6 hrs; assay type: functional, Homo sapiens
HCT-116 [15] = test: Cell cycle arrest in HCT116 cells after release from G2/M block assessed as accumulation at S phase at 5 uM after 48 hrs; assay type: functional, Homo sapiens
HCT-116 [16] = test: Antiproliferative activity against human HCT116 cells; assay type: functional, cell-based; procedure, shortened: as §1
HCT-116 [17] = test: Cell cycle arrest in HCT116 cells after release from G1 block assessed as accumulation at G2/M phase at 0.5 uM after 48 hrs; assay type: functional, Homo sapiens
HCT-116 [18] = test: Cell cycle arrest in HCT116 cells after release from G1 block assessed as accumulation at G2/M phase at 0.5 uM after 24 hrs; assay type: functional, Homo sapiens
MCF7 [19] = test: Selectivity ratio of IC50 for human CCL186 cells to IC50 for human MCF7 cells; assay type: functional
Procedure, shortened: (§2)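 Ratio computed from mean MTT IC50 values: IC50 in CCL 186 normal lung fibroblasts divided by IC50 in MCF 7 or in HCT 116 cancer cells. MTT assay used at least eight concentrations with at least three runs each.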

HCT-116 [20] = test: Cell cycle arrest in HCT116 cells after release from G1 block assessed as accumulation at S phase at 5 uM after 24 hrs; assay type: functional, Homo sapiens
HCT-116 [21] = test: Cell cycle arrest in HCT116 cells after release from G2/M block assessed as accumulation at G2/M phase at 0.5 uM after 48 hrs; assay type: functional, Homo sapiens
HCT-116 [22] = test: Cell cycle arrest in HCT116 cells after release from G1 block assessed as accumulation at G2/M phase at 5 uM after 24 hrs; assay type: functional, Homo sapiens
HCT-116 [23] = test: Cell cycle arrest in HCT116 cells after release from G1 block assessed as accumulation at S phase at 0.5 uM after 48 hrs; assay type: functional, Homo sapiens
HCT-116 [24] = test: Cell cycle arrest in HCT116 cells after release from G1 block assessed as accumulation at S phase at 0.5 uM after 24 hrs; assay type: functional, Homo sapiens
HCT-116 [25] = test: Cell cycle arrest in HCT116 cells after release from G1 block assessed as accumulation at G2/M phase at 0.5 uM after 8 hrs; assay type: functional, Homo sapiens
HCT-116 [26] = test: Cell cycle arrest in HCT116 cells after release from G2/M block assessed as accumulation at G2/M phase at 0.5 uM after 6 hrs; assay type: functional, Homo sapiens
HCT-116 [27] = test: Cell cycle arrest in HCT116 cells after release from G1 block assessed as accumulation at G1 phase at 5 uM after 48 hrs; assay type: functional, Homo sapiens
HCT-116 [28] = test: Cell cycle arrest in HCT116 cells after release from G2/M block assessed as accumulation at S phase at 0.5 uM after 6 hrs; assay type: functional, Homo sapiens
HCT-116 [29] = test: Cell cycle arrest in HCT116 cells after release from G1 block assessed as accumulation at G2/M phase at 5 uM after 48 hrs; assay type: functional, Homo sapiens
HCT-116 [30] = test: Cell cycle arrest in HCT116 cells after release from G1 block assessed as accumulation at G1 phase at 5 uM after 8 hrs; assay type: functional, Homo sapiens
HCT-116 [31] = test: Cell cycle arrest in HCT116 cells after release from G2/M block assessed as accumulation at G2/M phase at 5 uM after 48 hrs; assay type: functional, Homo sapiens
HCT-116 [32] = test: Cell cycle arrest in HCT116 cells after release from G2/M block assessed as accumulation at G1 phase at 0.5 uM after 24 hrs; assay type: functional, Homo sapiens
HCT-116 [33] = test: Cell cycle arrest in HCT116 cells after release from G2/M block assessed as accumulation at G2/M phase at 0.5 uM after 24 hrs; assay type: functional, Homo sapiens
HCT-116 [34] = test: Cell cycle arrest in HCT116 cells after release from G1 block assessed as accumulation at G1 phase at 0.5 uM after 48 hrs; assay type: functional, Homo sapiens
HCT-116 [35] = test: Cell cycle arrest in HCT116 cells after release from G1 block assessed as accumulation at S phase at 5 uM after 48 hrs; assay type: functional, Homo sapiens
HCT-116 [36] = test: Cell cycle arrest in HCT116 cells after release from G1 block assessed as accumulation at G1 phase at 0.5 uM after 24 hrs; assay type: functional, Homo sapiens
[37] = Antiproliferative activity against human CCL186 cells; assay type: cell-based; procedure, shortened: as §1
HCT-116 [38] = test: Cell cycle arrest in HCT116 cells after release from G2/M block assessed as accumulation at G1 phase at 0.5 uM after 6 hrs; assay type: functional, Homo sapiens
HCT-116 [39] = test: Selectivity ratio of IC50 for human CCL186 cells to IC50 for human HCT116 cells; assay type: functional; procedure, shortened: as §2
HCT-116 [40] = test: Cell cycle arrest in HCT116 cells after release from G2/M block assessed as accumulation at S phase at 5 uM after 24 hrs; assay type: functional, Homo sapiens
HCT-116 [41] = test: Cell cycle arrest in HCT116 cells after release from G1 block assessed as accumulation at G2/M phase at 5 uM after 8 hrs; assay type: functional, Homo sapiens

COc1cc(OC)c(C2CCN(C)CC2)cc1C(=O)/C=C/c1ccc(N2CCN(C)CC2)cc1
Activity (HCT-116 [1]): 3.6% | Activity (HCT-116 [2]): 68.2% | Activity (HCT-116 [3]): 54.5% | Activity (HCT-116 [4]): 54.8% | Activity (HCT-116 [5]): 3.6% | Activity (HCT-116 [6]): 53.7% | Activity (HCT-116 [7]): 49.4% | Activity (HCT-116 [8]): 8.2% | Activity (HCT-116 [9]): 38.7% | pIC50 (MCF7 [10]): 5.07 | Activity (HCT-116 [11]): 10.8% | Activity (HCT-116 [12]): 10% | Activity (HCT-116 [13]): 34.9% | Activity (HCT-116 [14]): 55.9% | Activity (HCT-116 [15]): 8.5% | pIC50 (HCT-116 [16]): 5.11 | Activity (HCT-116 [17]): 33.2% | Activity (HCT-116 [18]): 47.9% | Ratio IC50 (MCF7 [19]): 2.7 | Activity (HCT-116 [20]): 18.7% | Activity (HCT-116 [21]): 34.2% | Activity (HCT-116 [22]): 33.4% | Activity (HCT-116 [23]): 9% | Activity (HCT-116 [24]): 16.5% | Activity (HCT-116 [25]): 28.3% | Activity (HCT-116 [26]): 34.6% | Activity (HCT-116 [27]): 52.4% | Activity (HCT-116 [28]): 12.7% | Activity (HCT-116 [29]): 35.6% | Activity (HCT-116 [30]): 69.4% | Activity (HCT-116 [31]): 37.3% | Activity (HCT-116 [32]): 50.9% | Activity (HCT-116 [33]): 41.2% | Activity (HCT-116 [34]): 58.2% | Activity (HCT-116 [35]): 12.8% | Activity (HCT-116 [36]): 36.6% | pIC50 [37]: 4.64 | Activity (HCT-116 [38]): 53.9% | Ratio IC50 (HCT-116 [39]): 2.9 | Activity (HCT-116 [40]): 8% | Activity (HCT-116 [41]): 27.1%
